Values after ≈ are worked out from the molar mass of the structure shown. Active and inactive are the calls of the source. The rule behind the calls is not given here.
Columns and labels:
[1] = Cytotoxicity against rat PC12 cells assessed as reduction in cell viability at 128 ug/mL after 72 hrs by MTT assay; format: cell-based; conditions: pc-12, 72 h
Procedure, shortened: (§1)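 PC12 and human hepatocyte LO2 cells were exposed to compound at 8–512 µg/mL in twofold steps. Viability was read by colorimetric MTT assay, with norfloxacin as positive control. Each value is the mean of three replicates.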

Calf thymus DNA = assay: Binding affinity to calf thymus double stranded DNA assessed as hypochromic effect in absence of Mg2+ ion by […] spectroscopic analysis; format: nucleic-acid assay; conditions: Bos taurus
Pseudomonas aeruginosa = assay: Antibacterial activity against Pseudomonas aeruginosa ATCC 9027 after 18 to 24 hrs; format: functional
[2] = Cytotoxicity against rat PC12 cells assessed as reduction in cell viability at 256 ug/mL after 72 hrs by MTT assay; format: cell-based; conditions: pc-12, 72 h; procedure, shortened: as §1
Bacillus spizizenii = assay: Antibacterial activity against Bacillus subtilis ATCC 6633 after 18 to 24 hrs; format: functional
[3] = Cytotoxicity against human LO2 cells assessed as reduction in cell viability at 128 ug/mL after 72 hrs by MTT assay; format: cell-based; conditions: l02, 72 h; procedure, shortened: as §1
[4] = Cytotoxicity against human LO2 cells assessed as cell viability at 512 ug/mL after 72 hrs by MTT assay; format: cell-based; conditions: l02, 72 h; procedure, shortened: as §1
[5] = Antibacterial activity against Eberthella typhosa ATCC 14028 after 18 to 24 hrs; format: functional
[6] = Cytotoxicity against human LO2 cells assessed as reduction in cell viability at 256 ug/mL after 72 hrs by MTT assay; format: cell-based; conditions: l02, 72 h; procedure, shortened: as §1
Staphylococcus aureus [7] = assay: Antibacterial activity against methicillin-resistant Staphylococcus aureus N315 after 18 to 24 hrs; format: functional
Micrococcus luteus = assay: Antibacterial activity against Micrococcus luteus ATCC 4698 after 18 to 24 hrs; format: functional; conditions: NCTC 2665
Escherichia coli = assay: Antibacterial activity against Escherichia coli ATCC 25922 after 18 to 24 hrs; format: functional
Bacillus [8] = assay: Antibacterial activity against Bacillus proteus ATCC 13315 after 18 to 24 hrs; format: functional
Staphylococcus aureus [9] = assay: Antibacterial activity against Staphylococcus aureus ATCC 25923 after 18 to 24 hrs; format: functional
[10] = Inhibition of Escherichia coli DNA gyrase assessed as reduction in enzyme-mediated supercoiling of pBR322 DNA after 1.5 hrs by agarose gel electrophoresis method
Bacillus [11] = assay: Potency index, ratio of norfloxacin MIC to compound MIC for Bacillus proteus ATCC 13315; format: functional
Eberthella typhosa = assay: Potency index, ratio of norfloxacin MIC to compound MIC for Eberthella typhosa ATCC 14028; format: functional
Staphylococcus aureus [12] = assay: Binding affinity to methicillin-resistant Staphylococcus aureus double stranded genomic DNA assessed as decrease in fluorescence intensity at 2.23 x 10^-5 M in presence of 0.4 x 10^-6 M Cu2+ ions by spectrofluorometric analysis
Procedure, shortened: (§2)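 MRSA genomic DNA stock was quantified by absorbance at 260 nm, using ε260 = 6600 L mol⁻¹ cm⁻¹ (as molarity of phosphate). Purity was checked by the A260/A280 ratio.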

[13] = Binding affinity to 4.69 x 10^-5 M Cu2+ at 2.23 x 10^-5 M at pH 7.4 by spectrofluorimetric method
[14] = Cytotoxicity against human LO2 cells assessed as cell viability at <512 ug/mL after 72 hrs by MTT assay relative to control; format: cell-based, L02; conditions: read-out: Activity; procedure, shortened: as §1
Albumin [15] = target: T1, Albumin (Homo sapiens, UniProt P02768); assay: Binding affinity to human serum albumin at pH 7.4 at 303 K by Scatchard plot analysis; format: ADME; conditions: isolated protein
T1 sequence (P02768 whole entry): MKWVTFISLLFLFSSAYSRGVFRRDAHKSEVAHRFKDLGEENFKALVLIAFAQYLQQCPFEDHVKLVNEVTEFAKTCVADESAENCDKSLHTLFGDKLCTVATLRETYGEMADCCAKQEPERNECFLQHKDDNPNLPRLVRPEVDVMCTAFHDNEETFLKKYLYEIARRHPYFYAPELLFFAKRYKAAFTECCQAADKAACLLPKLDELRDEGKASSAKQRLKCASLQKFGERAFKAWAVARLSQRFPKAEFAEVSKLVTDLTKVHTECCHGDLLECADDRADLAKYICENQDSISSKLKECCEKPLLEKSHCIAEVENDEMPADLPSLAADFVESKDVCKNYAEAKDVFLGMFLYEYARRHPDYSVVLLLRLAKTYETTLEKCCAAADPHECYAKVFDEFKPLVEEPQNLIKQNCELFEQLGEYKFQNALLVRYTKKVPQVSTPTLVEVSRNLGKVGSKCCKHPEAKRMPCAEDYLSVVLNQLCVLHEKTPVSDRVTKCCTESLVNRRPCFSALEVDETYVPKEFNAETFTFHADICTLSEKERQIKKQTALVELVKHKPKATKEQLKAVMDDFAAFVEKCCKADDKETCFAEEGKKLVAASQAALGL
Procedure, shortened: (§3)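 Scatchard treatment of the HSA fluorescence-quenching titration in pH 7.4 solution (excitation 295 nm) at each temperature. It gave the binding constant Kb and the number of binding sites n, with fit correlation R and SD.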

Albumin [16] = target: T1, Albumin; assay: Binding affinity to human serum albumin at pH 7.4 at 310 K by Scatchard plot analysis; format: ADME; conditions: isolated protein; procedure, shortened: as §3
[17] = Cytotoxicity against rat PC12 cells assessed as cell viability at <512 ug/mL after 72 hrs by MTT assay relative to control; format: cell-based, PC-12; conditions: read-out: Activity; procedure, shortened: as §1
Staphylococcus aureus [18] = assay: Binding affinity to methicillin-resistant Staphylococcus aureus […] genomic DNA assessed as decrease in fluorescence intensity at 2 x 10^-5M at 294 K by spectrofluorometric analysis; procedure, shortened: as §2
Staphylococcus aureus [19] = assay: Antibacterial activity against methicillin/quinolone-resistant Staphylococcus aureus ATCC 700699; format: functional
[20] = Binding affinity to 0 to 6.03 x 10^-5 M Cu2+ assessed as 1:1 compound/metal ion complex formation at 2.23 x 10^-5 M at pH 7.4 by spectrofluorimetric method
Staphylococcus aureus [21] = assay: Binding affinity to methicillin-resistant Staphylococcus aureus double stranded genomic DNA assessed as decrease in fluorescence intensity at 2.23 x 10^-5M in presence of 20 x 10^-5 M Cu2+ ions by spectrofluorometric analysis; procedure, shortened: as §2
Staphylococcus aureus [22] = assay: Binding affinity to methicillin-resistant Staphylococcus aureus double stranded genomic DNA assessed as decrease in fluorescence intensity in absence of Cu2+ ions by spectrofluorometric analysis; procedure, shortened: as §2
[23] = Cytotoxicity against rat PC12 cells assessed as cell viability at 512 ug/mL after 72 hrs by MTT assay; format: cell-based; conditions: pc-12, 72 h; procedure, shortened: as §1
Staphylococcus aureus [24] = assay: Electrostatic binding to methicillin-resistant Staphylococcus aureus double stranded genomic DNA assessed as Stern-Volmer constant in presence of potassium iodide by steady state quenching analysis; procedure, shortened: as §2
Staphylococcus aureus [25] = assay: Binding affinity to methicillin-resistant Staphylococcus aureus double stranded genomic DNA assessed as hypochromic effect by spectroscopic analysis; procedure, shortened: as §2
Albumin [26] = target: T1, Albumin; assay: Binding affinity to human serum albumin at pH 7.4 at 288 K by Scatchard plot analysis; format: ADME; conditions: isolated protein; procedure, shortened: as §3

| Structure (SMILES) | Activity [1] | MIC (Pseudomonas aeruginosa) | Activity [2] | MIC (Bacillus spizizenii) | Activity [3] | Activity [4] | MIC [5] | Activity [6] | MIC (Staphylococcus aureus [7]) | MIC (Micrococcus luteus) | MIC (Escherichia coli) | MIC (Bacillus [8]) | MIC (Staphylococcus aureus [9]) | IC50 [10] | other results |
| --- | --- | --- | --- | --- | --- | --- | --- | --- | --- | --- | --- | --- | --- | --- | --- |
| CCn1cc(C(=O)O)c(=O)c2cc(F)c(N3CCNCC3)cc21 [NORFLOXACIN] | Toxic | 1.7 µg/mL (≈ 5.32 µM) | Toxic | 1.3 µg/mL (≈ 4.07 µM) | Toxic | Toxic | 5.3 µg/mL (≈ 16.6 µM) | Toxic | 10.7 µg/mL (≈ 33.5 µM) | 2.7 µg/mL (≈ 8.46 µM) | 4.3 µg/mL (≈ 13.5 µM) | 13.3 µg/mL (≈ 41.6 µM) | 0.8 µg/mL (≈ 2.51 µM) | 18.2 µM | Activity (Calf thymus DNA): 16% |
| CCn1cc(-c2csc(N)n2)c(=O)c2cc(F)c(F)cc21 |  | 78.6 µg/mL (≈ 256 µM) |  | 26.7 µg/mL (≈ 86.9 µM) |  |  | 1.2 µg/mL (≈ 3.9 µM) |  | 213 µg/mL (≈ 694 µM) | 5.3 µg/mL (≈ 17.2 µM) | 256 µg/mL (≈ 833 µM) | 0.6 µg/mL (≈ 1.95 µM) | 0.8 µg/mL (≈ 2.6 µM) |  | Ratio (Bacillus [11]): 22; Ratio (Eberthella typhosa): 4 |
| CCn1cc(-c2csc(N)n2)c(=O)c2cc(N3CCCC3)c(Cl)cc21 | Non-toxic | 0.5 µg/mL (≈ 1.33 µM) | Non-toxic | 1.3 µg/mL (≈ 3.47 µM) | Non-toxic | Non-toxic | 2 µg/mL (≈ 5.33 µM) | Non-toxic | 0.8 µg/mL (≈ 2.13 µM) | 2.7 µg/mL (≈ 7.2 µM) | 0.8 µg/mL (≈ 2.13 µM) | 1 µg/mL (≈ 2.67 µM) | 0.6 µg/mL (≈ 1.6 µM) | 11.5 µM | Activity (Staphylococcus aureus [12]): Active; Activity [13]: Active; viability at 72 h [14]: > 88%; Kb (Albumin [15]): 0.701 ×10⁵ L/mol; Kb (Albumin [16]): 0.656 ×10⁵ L/mol; viability at 72 h [17]: > 88%; Activity (Staphylococcus aureus [18]): Active; MIC (Staphylococcus aureus [19]): 16 µg/mL (≈ 42.7 µM); Activity [20]: Active; Activity (Staphylococcus aureus [21]): Active; Activity (Staphylococcus aureus [22]): inactive; Activity [23]: Non-toxic; KSV (Staphylococcus aureus [24]): 30.1 M⁻¹; Activity (Staphylococcus aureus [25]): 11.4%; Kb (Albumin [26]): 0.726 ×10⁵ L/mol |
